# Compounds with a hit are over-represented: about 2.9% of the library has one in this group of screens.
# RanGTP-Imp inh: disruptors of Ran-importin-beta complex formation – biochemical, FRET, CFP-Ran, YFP-importin-beta, homogeneous, primary screen; cell-free CFP-Ran/YFP-importin-beta FRET ratio; inhibition, % (no concentration beside the values); 1.1% of 300,000 active; AID 2216;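 active means more than half of the replicate wells show a fall in the fluorescence ratio signal beyond about 16%, limit read from the data, passing the limit was not always enough; inconclusive means exactly half of the replicate wells pass the set limit; inactive means fewer than half of replicates pass the limit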;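 further: 0% = DMSO wells and 100% = Ran loaded with GDP instead of GTP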
# proKLK7 act: activates the human kallikrein-7 zymogen | AID 652039 | P49862 | purified proKLK7, EDANS-DABCYL substrate fluorescence; 100% is mature enzyme control, 0% vehicle | 0.9% of 370,000 active | activation, % at 7 µM;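 active means activation above the mean of all tested compounds plus 3 SD, computed per campaign excluding outliers beyond control limits, cut at about 13% in these data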
# Runt-SMMHC FRET: inhibitors of human RUNX1 Runt domain binding to CBFb-SMMHC | Q01196+Q13951 | Cerulean-Runt/Venus-CBFb-SMMHC FRET ratio 530/480, 1 h | inhibition, % at 20 µM | 0.74% of 220,000 active;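 active means mean inhibition across duplicate retests at 20 µM reaching about 50%, limit read from the data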;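 further: 0% = DMSO wells and 100% = wells with excess untagged CBFb-SMMHC; inhibitors lower the FRET ratio by blocking Runt binding to CBFb-SMMHC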
# Runt-CBFb FRET: blocks binding of human RUNX1 Runt domain to CBFb. Cerulean-Runt/Venus-CBFb FRET ratio 530/480, 1 h. Q01196+Q13951. 0.46% of 220,000 active. inhibition, % at 20 µM;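 active means inhibition over about 50% at 20 µM in the single-dose screen, limit read from the data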;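 further: 0% = DMSO wells and 100% = excess unlabeled CBFb competitor control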
#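 Assay system: Cerulean-Runt domain / Medium: Tris 50 mM pH 7.5, KCl, K2SO4, 0.01% BSA / Timing: protein complex preformed 1 h, compound exposure 1 h, room temperature, dark / Measured by: FRET, excitation 422 nm, emission at 530 and 480 nm / Evaluation: loss of energy transfer signal / Control set: 5 µM unlabeled CBFb as full-inhibition high control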
# Wee1 stabilizer: inhibitors of human Wee1 degradation; reporter increase, % at 5 µM; P30291; 1.2% of 220,000 active; HeLa Luc-Wee1K328M stability, luciferase luminescence; 100% = proteasome inhibitor MG132 effect;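 active means activation above the mean of all tested compounds plus 3 SD, set per screening run, cut at about 8.8% in these data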;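 further: cells exposed to compound for 20 h before luminescence read; 0% = DMSO alone and 100% = MG132 at 30 µM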
# Target sequence (P30291 whole entry K328M): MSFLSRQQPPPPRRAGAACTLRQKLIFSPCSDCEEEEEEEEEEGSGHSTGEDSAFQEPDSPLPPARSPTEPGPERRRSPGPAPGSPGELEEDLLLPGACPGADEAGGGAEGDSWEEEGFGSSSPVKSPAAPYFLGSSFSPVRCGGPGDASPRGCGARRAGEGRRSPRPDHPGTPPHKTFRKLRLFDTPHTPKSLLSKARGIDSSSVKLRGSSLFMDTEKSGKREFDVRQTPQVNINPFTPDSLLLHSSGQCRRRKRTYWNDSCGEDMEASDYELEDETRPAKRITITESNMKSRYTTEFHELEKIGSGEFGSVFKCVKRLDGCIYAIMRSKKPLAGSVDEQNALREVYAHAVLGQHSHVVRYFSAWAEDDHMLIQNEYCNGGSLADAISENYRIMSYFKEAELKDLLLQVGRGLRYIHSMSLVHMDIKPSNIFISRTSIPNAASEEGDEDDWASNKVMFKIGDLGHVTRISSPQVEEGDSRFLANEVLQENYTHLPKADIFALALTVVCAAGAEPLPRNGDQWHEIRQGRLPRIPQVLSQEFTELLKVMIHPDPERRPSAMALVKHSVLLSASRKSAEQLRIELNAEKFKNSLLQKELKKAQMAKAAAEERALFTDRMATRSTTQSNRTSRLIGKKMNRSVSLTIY
# AI-2 QS modul: modulators of Vibrio harveyi AI-2 quorum sensing system | Vibrio harveyi JMH597 AI-2 luminescence/OD600 ratio, 9 h; stronger effect = lower value; strain lacks LuxN and CqsS sensors; 0 = neutral-control median | activity change, % at 7.5 µM | 0.4% of 300,000 active | AID 2094; in the data active means activity change below about -75%, passing the limit was not always enough; inconclusive means no clear call, values can overlap the other calls;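 further: luminescence divided by OD600 gain over 9 h not by final OD600 alone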
# Runt-CBFb TRFRET: disrupts human RUNX1 Runt domain binding to CBFb; TR-FRET RUNX1 Runt domain-CBFb binding; shares compounds with Runt-CBFb FRET; inhibition, % at 20 µM; 20% of 480 active; in the data active means inhibition above about 40%
# * marks the source's active call; other numbers are inactive results; i = inactive; ? = inconclusive; / = no result shown.
SMILES,RanGTP-Imp inh,proKLK7 act,Runt-SMMHC FRET,Runt-CBFb FRET,Wee1 stabilizer,AI-2 QS modul,Runt-CBFb TRFRET
O=C(NNc1cc(Br)c(O)c(Br)c1)c1ccccc1,-4,0,36,78*,0,-42,45*
COc1ccc(C(=O)NCc2nnc(SCC(=O)Nc3nc4ccccc4s3)o2)cc1,1,0,-3,57*,-2,18,-23
Cc1nc2ccccn2c1-c1ccnc(=S)[nH]1,1,-4,40,60*,4,19,20
CCCOc1ccc(N2CC(C(=O)NC3=NCCS3)CC2=O)cc1 (configuration not stated),1,0,3,1,2,/,/
CN1CCN(C(=S)C(=O)Nc2ccc(Br)cc2)CC1,-5,1,28,55*,3,/,14
CCOc1ccc2nc(NCCCNC(=O)c3cc(OC)c(OC)c(OC)c3)c(C#N)cc2c1,135*,-8,81*,60*,-3,21,7
Cc1cccc(C2NC(=O)c3c(sc(C)c3C)N2)c1O (configuration not stated),-2,0,4,51*,-1,18,-17
CC1(C)CC(=O)C2=C(C1)Nc1[nH]c(=S)[nH]c(=O)c1C2c1ccccc1 (configuration not stated),4,1,59*,50*,-1,44,12
CN1CCc2c(sc(/N=C/c3c[nH]c4ccccc34)c2C(N)=O)C1,46*,1,14,53*,1,13,-42
CCN(CC)S(=O)(=O)c1ccc(OC)c(NS(=O)(=O)c2ccc(F)cc2)c1,-2,0,149,50*,-1,-5,-11
CCc1nnc(NC(=O)CSc2nnc(-c3cccnc3)n2CC)s1,?,0,-9,77*,3,28,-10
O=C(O)c1ccccc1SC1CC(=O)N(c2cccc3ccccc23)C1=O (configuration not stated),/,0,20,53*,-3,/,47*
NC(=O)CCS(=O)(=O)c1ccccc1,-1,0,0,0,-1,4,/
COc1cccc(N=C2CC(C)(C)CC(=O)/C2=C(/O)c2ccccc2)c1,-2,0,1,1,1,13,/
O=[N+]([O-])C1C(c2ccccc2)=NOC1c1ccccc1O (configuration not stated),1,0,/,/,/,28,/
CCc1ccccc1N1CSC2=C(C#N)C(c3ccccc3F)CC(=O)N2C1 (configuration not stated),?,3,92*,60*,0,6,0
Oc1ccc(C2=CSC3=NCCN23)cc1O,6,0,/,/,/,-1,/
S=c1[nH]c(-c2ccc(Cl)cc2)cs1,3,0,35,50*,0,-1,9
Cc1ccc(-c2cc(C(=O)NCCCN3CCCC3)c3ccccc3n2)cc1C,-3,9,/,/,/,17,/
CCOC(=O)c1cnc2ccc(Cl)cc2c1NCCN(C)C,?,0,46,64*,-1,23,2
CCOC(=O)c1ccc(-c2ccc(/C=N/NC(=O)c3cncc(Br)c3)o2)cc1,-4,0,-54,-6,8,49,/
CC(C)Cn1c(N)c(C(=O)NCC2CCCO2)c2nc3ccccc3nc21 (configuration not stated),82*,-28,58*,52*,1,-4,31
CC1(C)CC(=O)c2cc(O)ccc2O1,?,2,-1,0,0,31,/
O=C1CC(c2ccccc2)CC(O)=C1C=Nc1ccc(Cl)cc1 (configuration not stated),3,0,1,0,-3,-6,/
CCc1ccc(CN2CCC(Oc3ccc(C(=O)N4CCCC4)cc3)CC2)cc1,4,0,/,/,/,7,/
SMILES,RanGTP-Imp inh,proKLK7 act,Runt-SMMHC FRET,Runt-CBFb FRET,Wee1 stabilizer,AI-2 QS modul,Runt-CBFb TRFRET
S=C1Cc2ccccc2N1,0,0,10,51*,7,-41,4
O=C(COC(=O)/C=C/c1cccc(C(F)(F)F)c1)NC(=O)NCc1ccco1,/,0,/,/,/,/,/
O=C(N1CCOCC1)N1CCN(S(=O)(=O)N2CCOCC2)CC1,3,0,0,-2,0,15,/
O=C(NCCCN1CCOCC1)c1sc2cc([N+](=O)[O-])ccc2c1Cl,3,/,39,50*,-1,4,-2
CNC(=S)N(Cc1cc2ccc(OC)cc2[nH]c1=O)CC1CCCO1 (configuration not stated),7,0,40,63*,-2,22,26
CCOC(=O)c1[nH]nc(-c2cc(CC)c(O)cc2O)c1-c1cscn1,-2,0,0,61*,-2,27,3
CCOc1ccccc1NC(=O)C(OC(=O)c1cc(C)oc1C)c1ccccc1 (configuration not stated),-5,0,3,54*,3,19,-13
COc1ccc(N2C(=O)C(Cl)=C(Oc3cccc(OC)c3)C2=O)cc1,/,/,44,57*,0,34,43*
CCCCn1c(NC(=O)c2ccccc2)c(C#N)c2nc3ccccc3nc21,/,3,26,6,2,/,/
CC(C)C(=O)NC(Nc1cccc2cccnc12)C(Cl)(Cl)Cl (configuration not stated),1,1,3,79*,3,14,48*
COC(=O)C1CN(Cc2ccc(C)cc2)CCS(=O)(=O)N1Cc1cn(Cc2ccc(F)cc2)nn1 (configuration not stated),/,0,/,/,/,/,/
Cn1nccc1C(=O)Oc1ccc(/C=N/NC(=O)c2ccccc2O)cc1,-2,3,-1,1,-1,9,/
CCN1CCN(c2nc(C)nc3c2sc(=S)n3C)CC1,/,0,38,53*,0,/,-1
COc1cc(CN2CCNC(=O)C2CC(=O)N2CCc3ccccc3C2)cc(OC)c1 (configuration not stated),0,-1,0,0,3,22,/
CCC(C(=O)NC(C)(C)C)N(Cc1ccco1)C(=O)CNS(=O)(=O)c1ccc(OC)cc1 (configuration not stated),0,0,/,/,/,-2,/
Cc1nn(C2CCS(=O)(=O)C2)c(C)c1C=O (configuration not stated),4,0,-7,0,6,12,/
COCCCNC(=O)C(C#N)c1nc2ccccc2nc1N1CCN(Cc2ccccc2)CC1 (configuration not stated),?,0,24,24,-4,4,/
COc1ccc(S(=O)(=O)N2CCCCC2c2cc(C(=O)N3CCOCC3)no2)cc1 (configuration not stated),/,-1,/,/,/,/,/
C=CCNC(=S)NNC(=O)c1cccc(Br)c1,1,0,1,2,-1,3,/

# Screens deposited in PubChem BioAssay by several laboratories.
